Compound activity as filed in PubChem.
SR-BI DiI-HDL act: activators of SR-BI mediated DiI-HDL uptake, primary screen, ldlA[mSR-BI] CHO cells, DiI fluorescence; 3 h; 100 = double the neutral-control signal; 320,000 compounds, 0.096% hits; activation, % at 12.5 µM;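 active means mean replicate activation of at least 60% and every replicate at or above 60%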;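 further: 0% = median plate neutral-control signal and 100% = twice that signal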
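System: CHO ldlA[mSR-BI] cells / Medium: HEPES-buffered (25 mM, pH 7.4) F12 plus 0.5% BSA / Probe or stimulus: labelled HDL, 10 µg/mL / Doses: single compound concentration, delivered by pin transfer / Schedule: 3 h, 37 °C / Measured by: DiI fluorescence, bottom read / Measure: cell-associated DiI fluorescence as measure of HDL uptake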
Dyrk1A ADPGlo: rat Dyrk1A kinase inhibitors, primary screen, biochemical, single point, plate reader; inhibition, % at 12.5 µM; 310,000 compounds, 0.43% hits; Dual specificity tyrosine-phosphorylation-regulated kinase 1A (Rattus norvegicus), Q63470; ADP-Glo luminescence, NFATc1 peptide;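 further: plate controls were vehicle with enzyme for no effect and no enzyme for full effect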
dFosB activator: activators of delta FosB homodimer, primary screen, biochemical, fluorescence polarization, TAMRA-CDK5 oligo, single point; purified delta FosB; percent of positive-control signal above neutral wells; activation, % at 25 µM; 340,000 compounds, 0.99% hits; AID 493131, 2011;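 active means mean activation above about 17%, with every replicate also reaching it, limit read from the data, passing the limit was not always enough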
NSD2 inh: NSD2 histone methyltransferase inhibitors, primary screen, biochemical, AlphaScreen, single concentration, set 2 | NSD2 peptide methylation, 120 min | inhibition, % at 12.5 µM | 310,000 compounds, 0.54% hits | AID 743445, 2014
CDK5 inh: inhibitors of human CDK5/p35 kinase, primary screen, biochemical, single concentration; Cyclin-dependent kinase 5 (Homo sapiens) + Cyclin-dependent kinase 5 activator 1 (Homo …; Recombinant CDK5/p35, ADP-Glo luminescence, 60 min; inhibition, % at 10 µM; 330,000 compounds, 0.01% hits;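 active means highest replicate inhibition of at least 50% and at least 75% of replicates reaching 50%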;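 further: plate controls were DMSO neutral control for no effect and GW8510 at 10 µM for full effect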
Target sequence (Q00535 whole entry, looked up): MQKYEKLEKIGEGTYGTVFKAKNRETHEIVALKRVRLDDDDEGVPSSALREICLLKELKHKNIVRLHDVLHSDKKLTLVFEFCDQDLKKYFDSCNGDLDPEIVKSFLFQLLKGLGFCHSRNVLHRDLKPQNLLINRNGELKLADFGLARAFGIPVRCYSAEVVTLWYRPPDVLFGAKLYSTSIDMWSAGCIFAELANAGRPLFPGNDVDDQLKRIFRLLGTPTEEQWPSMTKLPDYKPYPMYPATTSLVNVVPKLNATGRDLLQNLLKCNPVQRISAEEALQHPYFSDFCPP
Target sequence (Q15078 whole entry, looked up): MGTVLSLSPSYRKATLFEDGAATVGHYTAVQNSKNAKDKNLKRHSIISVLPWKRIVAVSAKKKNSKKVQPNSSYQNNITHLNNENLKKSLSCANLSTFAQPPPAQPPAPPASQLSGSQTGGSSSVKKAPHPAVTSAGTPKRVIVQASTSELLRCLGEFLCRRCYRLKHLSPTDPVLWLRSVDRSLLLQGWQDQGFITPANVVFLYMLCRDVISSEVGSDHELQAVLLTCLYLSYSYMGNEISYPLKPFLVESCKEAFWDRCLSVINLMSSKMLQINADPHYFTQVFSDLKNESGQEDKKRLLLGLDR
SR-BI DiI inh: inhibitors of SR-BI mediated HDL lipid uptake, primary screen, ldlA[mSR-BI] cells, fluorescence, single point. Scavenger receptor class B member 1 (Mus musculus), Q61009. inhibition, % at 12.5 µM. 320,000 compounds, 0.96% hits. ldlA[mSR-BI] CHO cells, DiI-HDL uptake fluorescence, 3 h;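 active means mean replicate inhibition of at least 70% and a set share of replicates each scoring 70 or more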;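 further: 0% = median of neutral control wells and 100% = median of positive control wells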
Active calls of the source: *; ? = inconclusive; / = no result given. Compounds with a hit are over-represented: about 2.5% of the library has one in this group of screens. Unless noted, no stated cut-off is given here; in the data, active means inhibition above about 50%; inactive means the rest.

SMILES	SR-BI DiI-HDL act	Dyrk1A ADPGlo	dFosB activator	NSD2 inh	CDK5 inh	SR-BI DiI inh
COc1ccc(-c2ccc3c(c2)S(=O)(=O)c2cccc(C(=O)NCc4cc(C)oc4C(F)(F)F)c2C3=O)cc1OC	-56	2	-5	/	-1	56
O=C(COC(=O)COc1ccccc1)Nc1ccc(Br)cc1F	63*	-5	2	-2	-1	-63
Cc1ccc(S(=O)(=O)Nc2ccccc2N=Cc2c(F)c(F)c(F)c(F)c2F)cc1	-92	-4	-4	-2	0	92*
CC(C)CC(=O)Nc1ccccc1-c1nnn(CC(=O)N2CCc3ccccc3C2)n1	-41	5	-5	-1	1	41
O=C(Nc1cccc(-c2csc(Nc3ccc(Cl)cc3)n2)c1)c1cc([N+](=O)[O-])cc(C(F)(F)F)c1	-127	2	12	/	0	127*
O=C(Nc1cccc(Br)c1)c1ccc2c(c1)SC1=NS(=O)(=O)CCN12	-72	/	0	-3	3	?
COc1ccc(CC(=O)Nc2cccc(-c3nnc(-c4ccco4)o3)c2)cc1	-36	-2	67*	-2	-1	36
O=[N+]([O-])c1cccc(S(=O)(=O)Nc2nc3ccccc3nc2Nc2cccc(S(=O)(=O)N3CCCCC3)c2)c1	-76	1	-21	/	-1	76*
CC(Oc1ccc(Cl)cc1Cl)C(=O)Nc1ccc2oc(-c3ccncc3)nc2c1 (centres undefined)	-78	-6	-10	1	0	78*
Cc1occc1C(=O)Nc1sc2c(c1C(N)=O)CCCCC2	-73	-1	1	3	-1	73*
CCOc1ccc(/C=C2/Sc3ccc(C(=O)NCC4CCCO4)cc3N(C)C2=O)cc1OC (centres undefined)	-53	-4	-11	-1	3	53
COc1ccc(/C=N/Nc2nc(C)cc(-c3ccccc3)n2)c(OC)c1	-74	1	-3	4	2	74*
CCOc1ccc2nc(SCC(=O)NC(=O)NCc3ccco3)sc2c1	-19	-2	5	-1	-4	19
Cc1sc2nc(SCCN(C)C)n(-c3ccccc3)c(=O)c2c1-c1ccc(F)cc1	5	-3	22*	19	-1	-5
COc1ccc(NC(=O)c2cc(-c3ccco3)nc3ccccc23)cc1S(=O)(=O)N1CCOCC1	-89	15	-19	6	2	89*
COc1ccc(CSc2nnc(SCC(=O)Nc3ccc(S(N)(=O)=O)cc3)s2)cc1	/	/	/	5	/	/
C[C@@H]1O[C@@H](Oc2c(-c3ccc(O)c(O)c3)oc3cc(O)cc(O)c3c2=O)[C@H](O)[C@H](O)[C@H]1O	-3	12	0	/	-1	3
Cc1cc(NC(=O)CSCc2ccc([N+](=O)[O-])cc2)no1	9	/	-7	143*	1	-9
Cc1ccc(NC(=O)CSc2nnc(-c3cccnc3)n2Cc2ccco2)c(C)c1	/	/	/	-1	/	/
CC(=O)N1N=C(c2ccc(Cl)cc2)CC1c1ccc([N+](=O)[O-])cc1 (centres undefined)	-33	-8	-9	2	1	33
Cn1nc(-c2ccc(Cl)cc2)c2cc(C(=O)NCCN3CCOCC3)sc21	-86	13	-34	/	-3	86*
Cn1c(SCc2nc3ccccc3[nH]2)nnc1-c1cccnc1	19	-3	1	-4	0	-19
O=C(Nc1sc2c(c1-c1nc3ccccc3[nH]1)CCCC2)C1CCCC1	-89	-3	-5	-2	0	89*
Cc1ccnc(NC(=O)c2cnc(Cl)c(Cl)c2)c1	18	1	9	10	1	-18
O=C1C(Cl)=C(NCc2ccco2)C(=O)c2ccccc21	-2	6	-8	71*	1	2
